Compound activity: PubChem BioAssay, The Scripps Research Institute Molecular Screening Center
An excerpt weighted towards active compounds, which were near 3.6% of everything screened.
PAFAH1B2 inh: PAFAH1B2 enzyme inhibitors, primary screen, biochemical, fluorescence polarization, human | inhibition, % at 3.39 µM | recombinant PAFAH1B2, FP-rhodamine activity probe | Platelet-activating factor acetylhydrolase IB subunit alpha2 (Homo sapiens), P68402 | actives 1.2% (n = 340,000) | AID 492953, 2010;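 active = inhibition above the mean of all tested compounds plus 3 SD, cut at about 24% in these data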
Target sequence (P68402 whole entry, looked up): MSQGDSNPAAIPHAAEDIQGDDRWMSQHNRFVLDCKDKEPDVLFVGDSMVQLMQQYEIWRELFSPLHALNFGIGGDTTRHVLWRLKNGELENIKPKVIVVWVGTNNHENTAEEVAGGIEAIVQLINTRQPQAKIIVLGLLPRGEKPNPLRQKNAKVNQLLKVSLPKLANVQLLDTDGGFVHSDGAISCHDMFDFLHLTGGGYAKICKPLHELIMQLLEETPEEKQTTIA
IMP-1 inhibitor: IMP-1 metallo-beta-lactamase inhibitors, primary screen, biochemical, epi-absorbance readout, Pseudomonas aeruginosa enzyme; purified IMP-1, nitrocefin hydrolysis, epi-absorbance fluorescence; inhibition, % at 5.6 µM; actives 0.45% (n = 290,000);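 active = inhibition above the mean plus 3 SD of all compounds in the same screening run, cut at about 4.5% in these data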
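Test system: recombinant IMP-1 enzyme, purified / Medium: HEPES buffer pH 7.1 with ZnSO4 and Brij 35 / Doses: single dose, 5.6 µM / Times: 25 °C, 15 min preincubation, 25 min reaction / Detection: Epi-absorbance via hydrolysed-nitrocefin quenching of white-plate fluorescence, 480/530 nm, EDTA stop / Evaluation: percent inhibition from optical density relative to buffer-blank wells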
PAFAH1B3 inh: PAFAH1B3 enzyme inhibitors, primary screen, biochemical, fluorescence polarization, human. Platelet-activating factor acetylhydrolase IB subunit alpha1 (Homo sapiens), Q15102. recombinant PAFAH1B3, FP-rhodamine probe. inhibition, % at 3.39 µM. actives 0.28% (n = 340,000);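 active = inhibition above the screen-wide average of all tested compounds plus 3 SD, cut at about 25% in these data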
VIM-2 inhibitor: VIM-2 metallo-beta-lactamase inhibitors, primary screen, biochemical, epi-absorbance readout, Pseudomonas aeruginosa enzyme; purified VIM-2, nitrocefin hydrolysis, epi-absorbance fluorescence; actives 0.89% (n = 290,000); inhibition, % at 5.6 µM; AID 1527, 2009;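 active = inhibition above the mean of all tested compounds plus 3 SD, cutoff set per screening run, cut at about 7.5% in these data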;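 also: red hydrolysis product quenches plate fluorescence so inhibitors raise well fluorescence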
pPAFAH FP inh: pPAFAH enzyme inhibitors, primary screen, biochemical, fluorescence polarization, human; AID 463082, 2010; Platelet-activating factor acetylhydrolase (Homo sapiens), Q13093; recombinant pPAFAH, FP-rhodamine probe fluorescence polarization; actives 1.5% (n = 330,000); inhibition, % at 3.39 µM;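 active = inhibition above the mean inhibition across the screen plus 3 SD, cut at about 25% in these data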;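 also: inhibitors block binding of the rhodamine activity-based probe so polarization drops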
Target sequence (Q13093 whole entry, looked up): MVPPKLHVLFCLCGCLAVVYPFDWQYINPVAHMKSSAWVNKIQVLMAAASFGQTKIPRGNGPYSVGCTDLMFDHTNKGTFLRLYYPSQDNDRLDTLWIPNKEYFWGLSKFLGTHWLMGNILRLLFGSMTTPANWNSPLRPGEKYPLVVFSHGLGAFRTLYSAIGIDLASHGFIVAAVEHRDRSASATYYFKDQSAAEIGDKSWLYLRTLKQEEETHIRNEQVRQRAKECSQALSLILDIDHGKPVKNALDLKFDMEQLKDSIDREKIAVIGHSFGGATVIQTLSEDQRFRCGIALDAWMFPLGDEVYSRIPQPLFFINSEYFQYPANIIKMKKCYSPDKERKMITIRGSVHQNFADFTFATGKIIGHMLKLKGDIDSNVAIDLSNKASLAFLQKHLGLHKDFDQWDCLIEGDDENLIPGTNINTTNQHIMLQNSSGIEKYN
PAFAH2 FP inh: PAFAH2 enzyme inhibitors, primary screen, biochemical, fluorescence polarization, human | recombinant PAFAH2, FP-rhodamine activity probe | inhibition, % at 3.39 µM | actives 0.99% (n = 340,000);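 active = inhibition above the mean over all tested compounds plus 3 SD, cut at about 30% in these data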;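 also: inhibitors block probe labeling of enzyme so polarization drops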
Each line names hits and unclear results; the compound was inactive in the other large screens.

O=S1(=O)c2ccc(Br)cc2N2CC[C@H](C2)N1Cc1ccc(Cl)cc1	none (no result: IMP-1 inhibitor, VIM-2 inhibitor, pPAFAH FP inh)
CCOC(=O)C(OC(=O)c1sc(=S)n(C)c1C)C(C)=O (configuration not stated)	VIM-2 inhibitor 9.2
Cc1noc(C)c1C(c1ccccc1)c1ccccc1	PAFAH1B2 inh 29
COc1ccccc1-c1nnc2sc(COc3ccc(Cl)cc3)nn12	PAFAH1B2 inh 26
C=CCCC(=O)N(C)CCO	none (no result: IMP-1 inhibitor, VIM-2 inhibitor)
Cc1ccccc1OCCC(=O)OCC(=O)NC1CCS(=O)(=O)C1 (configuration not stated)	none (no result: IMP-1 inhibitor, VIM-2 inhibitor)
Nc1ccc2oc(-c3ccccc3Cl)cc(=O)c2c1O	pPAFAH FP inh 28
O=C(O)c1cc(S(=O)(=O)NC(Cc2c[nH]c3ccccc23)C(=O)O)ccc1Cl (configuration not stated)	PAFAH1B2 inh 25
CC(NC(=O)c1c(O)c2ccccc2n(C)c1=O)c1ccccc1 (configuration not stated)	none
COc1cccc(N(CC(=O)NCCSCc2ccco2)S(=O)(=O)c2ccccc2)c1	IMP-1 inhibitor 5.0
CCOC(=O)C1CCN(S(=O)(=O)c2ccc3c4c2CC(=O)N4CC(C)S3)CC1 (configuration not stated)	none
O=C(c1cccc(NS(=O)(=O)c2ccc(Br)cc2)c1)N1CCN(c2ccccc2O)CC1	PAFAH1B2 inh 24.5 (no result: IMP-1 inhibitor, VIM-2 inhibitor, pPAFAH FP inh)
Cn1cc(C(c2ccccc2OCC(=O)O)c2cn(C)c3ccccc23)c2ccccc21	none
Cc1c(C#N)c(O)[nH]c(=O)c1N=Nc1ccc(Cl)c(C(=O)O)c1	none
CS(=O)(=O)N1CCN(c2ccc(NC(=O)c3ccc(-c4ccc(Cl)cc4)o3)cc2)CC1	none
Cc1ccc(C)c(OC(=O)C2CSC3(C)CCC(=O)N23)c1C (configuration not stated)	none (no result: IMP-1 inhibitor, VIM-2 inhibitor)
CCC(C)[C@@H](N)C(=O)N/N=C/c1ccc2ncccc2c1 (some centres not stated)	VIM-2 inhibitor 7.8
COc1cc(C(=O)NC(=S)Nc2ccc([N+](=O)[O-])cc2)cc(OC)c1OC	IMP-1 inhibitor 4.6
O=C(NCCCN1CCOCC1)c1cccc(S(=O)(=O)Nc2ccc(F)cc2)c1	pPAFAH FP inh 27.0 (no result: IMP-1 inhibitor, VIM-2 inhibitor)
O=S(=O)(Nc1nc2ccccc2nc1N1CCN(CCO)CC1)c1cc(F)ccc1F	none (no result: IMP-1 inhibitor, VIM-2 inhibitor)
N/C(=N\OC(=O)c1ccccc1Br)c1ccc([N+](=O)[O-])cc1	IMP-1 inhibitor 11.6
COc1cc(NC(=O)Cc2ccccc2)c(C(=O)O)cc1OC	none
CCc1nc(OCCN(CC)CC)c2oc3ccccc3c2n1	none
COc1ccc(C(Cl)=C(c2ccc(OC)cc2)c2ccc(OC)cc2)cc1	IMP-1 inhibitor 12
COc1cccc(/C=N/NC(=O)C(=O)Nc2ccccc2OC(F)(F)C(F)F)c1O	PAFAH1B3 inh 26.9, PAFAH2 FP inh 35.2
COc1ccc(CCN2CC(C(=O)OCC(=O)N(C)CC(=O)Nc3ccccc3Cl)CC2=O)cc1OC (configuration not stated)	none (no result: IMP-1 inhibitor, VIM-2 inhibitor, pPAFAH FP inh)
O=C1CNC(=S)N1C1CCCCCC1	none
CN(C)CC(O)CN1C(=O)NC(C)(C)C1=O (configuration not stated)	none
O=C(CN1CCCC(O)C1)N1c2ccccc2Sc2ccc(C(F)(F)F)cc21 (configuration not stated)	none
O=C(NCC1CCCO1)c1cccc(NS(=O)(=O)c2ccccc2)c1 (configuration not stated)	none (no result: IMP-1 inhibitor, VIM-2 inhibitor)
O=C(N/N=C/c1cccc(OC(=O)c2cccc(Br)c2)c1)c1cccnc1	none (no result: pPAFAH FP inh)
CSc1ccc(S(=O)(=O)NCCSC(C)(C)C)cc1	pPAFAH FP inh 28
CCN(CC(=O)NCc1cccs1)C(=O)c1cccc(S(=O)(=O)Nc2cccc(C)c2)c1	pPAFAH FP inh 31.2 (no result: IMP-1 inhibitor, VIM-2 inhibitor)
CCc1nnc(NC(=O)C23CC4CC(CC(C4)C2)C3)s1	PAFAH1B2 inh 30
COc1ccc(CNC(=O)N2CCN(c3ccccc3OC)CC2)cc1	none
COc1ccccc1NC(=O)c1cc2c(CO)cnc(C)c2oc1=Nc1cccc(C(N)=O)c1	pPAFAH FP inh 24.6
O=C(Cc1ccc(NC(=O)C2CCCN(C(=O)C3CCC3)C2)cc1)Nc1cccc(C(=O)N2CCCCC2)c1 (configuration not stated)	none (no result: IMP-1 inhibitor, VIM-2 inhibitor, pPAFAH FP inh)
Cc1ccc(NS(=O)(=O)c2ccc3c(c2)CC(=O)N3)c(C)c1	pPAFAH FP inh 33
Cn1cccc1C(=O)OCC(=O)NC(=O)c1ccc(Cl)cc1	none (no result: IMP-1 inhibitor, VIM-2 inhibitor)
Nc1nc(SCc2ccccn2)c2ncn(C3OC(CO)C(O)C3O)c2n1 (configuration not stated)	none (no result: IMP-1 inhibitor, VIM-2 inhibitor, pPAFAH FP inh)
O=C(Nc1scc(-c2cccs2)c1C(=O)O)c1cccs1	IMP-1 inhibitor 15
O=C(NCC(c1ccccc1Cl)N1CCCC1)c1ccc(N2CCCC2=O)cc1 (configuration not stated)	none (no result: IMP-1 inhibitor, VIM-2 inhibitor, pPAFAH FP inh)
CC(C)Nc1nc(Cl)nc(N(C#N)CN2C(=O)c3ccccc3S2(=O)=O)n1	IMP-1 inhibitor 6.9
CCOc1ccc(CCNC(=O)CCS(=O)(=O)c2ccc(OC)cc2)cc1OCC	pPAFAH FP inh 33.5
CC1=CCC(C(=O)O)(C(=O)N/N=C/c2cccs2)C(c2ccc(F)cc2)C1 (configuration not stated)	none
CC(NC(=O)Cc1ccc(-c2ccccc2)cc1)c1ccccc1 (configuration not stated)	IMP-1 inhibitor 5.0
Cc1cccc(-n2c(-c3ccncc3)n[nH]c2=S)c1	none
O=C(COC(=O)CCC(=O)c1cccs1)NC(=O)c1ccc(OC(F)F)cc1	IMP-1 inhibitor 4.8
N=C1/C(=C\c2ccc(-c3ccc(C(=O)O)cc3)o2)C(=O)N=C2SC=C(c3ccccc3)N12	PAFAH1B2 inh 27.9, IMP-1 inhibitor 10.9, PAFAH2 FP inh 33.6 (no result: pPAFAH FP inh)
COC(=O)c1cccc(NC(=O)Cc2coc3cc(OC)ccc23)c1	none
CC1(C)Cc2c(c(N3CCOCC3)nc3sc4c(NN)ncnc4c23)CS1	IMP-1 inhibitor 11.9
Cc1ccccc1-n1nc2c(c1NC(=O)c1c(-c3ccccc3Cl)noc1C)CSC2	IMP-1 inhibitor 44.0
Cc1ccccc1NC(=O)NCCc1ccc(Cl)cc1	PAFAH1B2 inh 29
C/C(=N\NC(=O)c1c(Cl)cnn1C)c1cccnc1	none (no result: pPAFAH FP inh)
O=C(N/N=C/c1ccc(O)c2ncccc12)c1cccc(Br)c1	PAFAH1B3 inh 25.7, pPAFAH FP inh 26.6
COc1ccc(NS(=O)(=O)c2cccc(C(=O)NNC(=O)c3ccc(Br)o3)c2)cc1	none (no result: IMP-1 inhibitor, VIM-2 inhibitor)
O=C(NC1CCOCC1)C1CCC(=O)N(CCc2ccc(Cl)cc2)C1 (configuration not stated)	none
